Tests used:
Mus musculus [1] = experiment: Antiinflammatory activity in mouse assessed as inhibition of LPS-induced TNFalpha upregulation at 0.03 mg, sc measured 2 hrs after LPS challenge; format: functional
How it was run: (§1)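 Sublethal murine endotoxemia with LPS given intraperitoneally. Compound was given subcutaneously in vehicle of 0.6% DMSO and 1% carboxymethylcellulose (final concentrations) in sterile water. Serum TNF-α was measured 2 h after LPS injection. Values are expressed as % relative to control.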

Mus musculus [2] = experiment: Antiinflammatory activity in mouse assessed as inhibition of LPS-induced TNFalpha upregulation at 0.003 ug, sc measured 2 hrs after LPS challenge; format: functional
How it was run: (§2)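 Murine sublethal endotoxemia: LPS given intraperitoneally, with serum TNF-α measured 2 h after the LPS injection as the end point. Compound was given subcutaneously or orally. Vehicle was 0.6% DMSO and 1% carboxymethylcellulose (final concentrations) in sterile water. Effect is reported as % relative to control.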

Mus musculus [3] = experiment: Antiinflammatory activity in mouse assessed as inhibition of LPS-induced TNFalpha upregulation at 0.12 mg, sc measured 2 hrs after LPS challenge; format: functional; how it was run: as §1
Mus musculus [4] = experiment: Antiinflammatory activity in sc dosed mouse assessed as inhibition of LPS-induced TNFalpha upregulation measured 2 hrs after LPS challenge relative to control; format: functional
How it was run: (§3)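 Murine sublethal LPS endotoxemia screen. LPS is injected intraperitoneally and serum TNF-α is measured 2 h later as the end point. Compound is given subcutaneously or orally in a vehicle of 0.6% DMSO plus 1% carboxymethylcellulose (final concentrations) in sterile water. Values are % relative to control.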

Mus musculus [5] = experiment: Antiinflammatory activity in mouse assessed as inhibition of LPS-induced TNFalpha upregulation at 0.03 ug, sc measured 2 hrs after LPS challenge; format: functional; how it was run: as §2
Mus musculus [6] = experiment: Antiinflammatory activity in mouse assessed as inhibition of LPS-induced TNFalpha upregulation at 0.003 mg, sc measured 2 hrs after LPS challenge; format: functional; how it was run: as §2
Mus musculus [7] = experiment: Antiinflammatory activity in sc dosed mouse assessed as inhibition of LPS-induced TNFalpha upregulation measured 2 hrs after LPS challenge; format: functional
Mus musculus [8] = experiment: Antiinflammatory activity in mouse assessed as inhibition of LPS-induced TNFalpha upregulation at 0.06 mg, sc measured 2 hrs after LPS challenge; format: functional; how it was run: as §1
Mus musculus [9] = experiment: Antiinflammatory activity in mouse assessed as inhibition of LPS-induced TNFalpha upregulation at 300 pg, sc measured 2 hrs after LPS challenge; format: functional; how it was run: as §1
Mus musculus [10] = experiment: Antiinflammatory activity in mouse assessed as inhibition of LPS-induced TNFalpha upregulation at 0.015 mg, sc measured 2 hrs after LPS challenge; format: functional; how it was run: as §1
Mus musculus [11] = experiment: Antiinflammatory activity in mouse assessed as inhibition of LPS-induced TNFalpha upregulation at 0.3 ug, sc measured 2 hrs after LPS challenge; format: functional; how it was run: as §2
Mus musculus [12] = experiment: Antiinflammatory activity in mouse assessed as inhibition of LPS-induced TNFalpha upregulation at 0.0027 ug, po measured 2 hrs after LPS challenge; format: functional; how it was run: as §2
Mus musculus [13] = experiment: Antiinflammatory activity in mouse assessed as inhibition of LPS-induced TNFalpha upregulation at 0.00016 mg, sc measured 2 hrs after LPS challenge; format: functional
How it was run: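 Murine sublethal endotoxemia: LPS given intraperitoneally, serum TNF-α measured 2 h after LPS injection. Compound vehicle 0.6% DMSO plus 1% carboxymethylcellulose (final concentrations) in sterile water.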

Mus musculus [14] = experiment: Antiinflammatory activity in mouse assessed as inhibition of LPS-induced TNFalpha upregulation at 0.016 mg, sc measured 2 hrs after LPS challenge; format: functional; how it was run: as §2
Mus musculus [15] = experiment: Antiinflammatory activity in po dosed mouse assessed as inhibition of LPS-induced TNFalpha upregulation measured 2 hrs after LPS challenge; format: functional
[16] = target: C-C chemokine receptor type 2 (Homo sapiens) (UniProt P41597); experiment: Antagonist activity at CCR2 in human THP1 cells assessed as inhibition of CCL2-induced chemotaxis after 2 hrs by microtiter format trans-well migration assay; format: functional, cell-based; conditions: THP-1
How it was run: (§4)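 Microtiter trans-well migration assay in Gey's balanced salt solution with 1 mg/mL endotoxin-free BSA, no fetal calf serum. Migration ran 2 h at 37 °C. Compounds dissolved in DMSO and added to both top and bottom compartments, final DMSO 1%.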

Mus musculus [17] = experiment: Antiinflammatory activity in mouse assessed as inhibition of LPS-induced TNFalpha upregulation at 0.0186 ug, po measured 2 hrs after LPS challenge; format: functional; how it was run: as §2
Rattus norvegicus = experiment: Plasma concentration in Sprague-Dawley rat at 3 mg/kg, po administered as single dose; format: ADME, organism-based; design: dose 3 mg/kg, route oral; conditions: in vivo
How it was run: (§5)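 Male Sprague-Dawley rats, three per compound, receive a single oral dose by gavage in 1% carboxymethylcellulose in 0.9% saline, with food and water ad libitum. Plasma is sampled from 5 to 480 min and drug is quantified by positive-mode LC/MS/MS after acetonitrile/formic acid extraction. The lower limit of quantitation is about 2 ng/mL. Exposure is AUC(0→t) by the linear/log trapezoidal rule, and F is oral fractional bioavailability.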

Mus musculus [18] = experiment: Antiinflammatory activity in po dosed mouse assessed as inhibition of LPS-induced TNFalpha upregulation measured 2 hrs after LPS challenge relative to control; format: functional; how it was run: as §3
Mus musculus [19] = experiment: Antiinflammatory activity in mouse assessed as inhibition of LPS-induced TNFalpha upregulation at 0.0016 ug, sc measured 2 hrs after LPS challenge; format: functional; how it was run: as §2
[20] = target: C-C chemokine receptor type 2 (Homo sapiens) (UniProt P41597); experiment: Antagonist activity at CCR2 in human THP1 cells assessed as inhibition of CCL2-induced chemotaxis at 100 nM after 2 hrs by microtiter format trans-well migration assay; format: functional, cell-based; conditions: THP-1; how it was run: as §4
[21] = target: C-C chemokine receptor type 2 (Homo sapiens) (UniProt P41597); experiment: Antagonist activity at CCR2 in human THP1 cells assessed as inhibition of CCL2-induced chemotaxis at 0.1 nM after 2 hrs by microtiter format trans-well migration assay; format: functional, cell-based; conditions: THP-1; how it was run: as §4
Mus musculus [22] = experiment: Antiinflammatory activity in mouse assessed as inhibition of LPS-induced TNFalpha upregulation at 0.0186 mg, po measured 2 hrs after LPS challenge; format: functional; how it was run: as §2
Mus musculus [23] = experiment: Antiinflammatory activity in mouse assessed as inhibition of LPS-induced TNFalpha upregulation at 0.75 ug, po measured 2 hrs after LPS challenge; format: functional; how it was run: as §2
[24] = target: C-C chemokine receptor type 2 (Homo sapiens) (UniProt P41597); experiment: Antagonist activity at CCR2 in human THP1 cells assessed as inhibition of CCL2-induced chemotaxis at 1 nM after 2 hrs by microtiter format trans-well migration assay; format: functional, cell-based; conditions: THP-1; how it was run: as §4
Mus musculus [25] = experiment: Antiinflammatory activity in mouse assessed as inhibition of LPS-induced TNFalpha upregulation at 540 pg, po measured 2 hrs after LPS challenge; format: functional; how it was run: as §3
[26] = Half life in Sprague-Dawley rat at 1 mg/kg, iv administered as single dose; format: ADME, organism-based; design: dose 1 mg/kg, route intravenous; conditions: in vivo
How it was run: (§6)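 Male Sprague-Dawley rats, three per compound, receive a single intravenous dose in 5% DMSO in 0.9% saline. Food and water are given ad libitum. Plasma is taken at 5, 15, 30, 60, 120, 180, 240 and 480 min. Drug is measured by LC/MS/MS after extraction with 0.1% formic acid in acetonitrile. The curve is back-extrapolated to time zero assuming an initial volume of 0.26 L/kg.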

[27] = Volume of distribution at steady state in Sprague-Dawley rat at 1 mg/kg, iv administered as single dose; format: ADME, organism-based; design: dose 1 mg/kg, route intravenous; conditions: in vivo, read-out: Vdss; how it was run: as §6
Mus musculus [28] = experiment: Antiinflammatory activity in mouse assessed as inhibition of LPS-induced TNFalpha upregulation at 0.016 ug, sc measured 2 hrs after LPS challenge; format: functional; how it was run: as §2
Mus musculus [29] = experiment: Antiinflammatory activity in mouse assessed as inhibition of LPS-induced TNFalpha upregulation at 0.0016 mg, sc measured 2 hrs after LPS challenge; format: functional; how it was run: as §2
Mus musculus [30] = experiment: Antiinflammatory activity in mouse assessed as inhibition of LPS-induced TNFalpha upregulation at 0.068 ug, po measured 2 hrs after LPS challenge; format: functional; how it was run: as §2
[31] = target: C-C chemokine receptor type 2 (Homo sapiens) (UniProt P41597); experiment: Antagonist activity at CCR2 in human THP1 cells assessed as inhibition of CCL2-induced chemotaxis at 10 nM after 2 hrs by microtiter format trans-well migration assay; format: functional, cell-based; conditions: THP-1; how it was run: as §4
[32] = AUC (0 to t) in Sprague-Dawley rat at 3 mg/kg, po administered as single dose; format: ADME, organism-based; design: dose 3 mg/kg, route oral; conditions: plasma
How it was run: (§7)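 Male Sprague-Dawley rats, three per compound per route, single dose. IV vehicle 5% DMSO in 0.9% saline; oral gavage vehicle 1% carboxymethylcellulose in 0.9% saline; fed ad libitum. Plasma taken 5–480 min post-dose, extracted with 0.1% formic acid in acetonitrile, quantified by LC/MS/MS (positive mode). AUC(0–t) by linear/log trapezoidal rule; IV curve back-extrapolated assuming initial volume 0.26 L/kg.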

Mus musculus [33] = experiment: Antiinflammatory activity in mouse assessed as inhibition of LPS-induced TNFalpha upregulation at 0.0066 ug, sc measured 2 hrs after LPS challenge; format: functional; how it was run: as §2
[34] = target: C-C chemokine receptor type 2 (Homo sapiens) (UniProt P41597); experiment: Antagonist activity at CCR2 in human THP1 cells assessed as inhibition of CCL2-induced chemotaxis at 1000 nM after 2 hrs by microtiter format trans-well migration assay; format: functional, cell-based; conditions: THP-1; how it was run: as §4
[35] = Cmax in Sprague-Dawley rat at 3 mg/kg, po administered as single dose; format: ADME, organism-based; design: dose 3 mg/kg, route oral; conditions: in vivo; how it was run: as §5
[36] = Fractional bioavailability in Sprague-Dawley rat at 3 mg/kg, po administered as single dose; format: ADME, organism-based; conditions: in vivo; how it was run: as §5
[37] = AUC (0 to t) in Sprague-Dawley rat at 1 mg/kg, iv administered as single dose; format: ADME, organism-based, Plasma; design: dose 1 mg/kg, route intravenous; conditions: Sprague-Dawley, plasma; how it was run: as §7
[38] = Clearance in Sprague-Dawley rat at 1 mg/kg, iv administered as single dose; format: ADME, organism-based; design: dose 1 mg/kg, route intravenous; conditions: in vivo; how it was run: as §6

C-C chemokine receptor type 2 (Homo sapiens), sequence (P41597 whole entry, looked up): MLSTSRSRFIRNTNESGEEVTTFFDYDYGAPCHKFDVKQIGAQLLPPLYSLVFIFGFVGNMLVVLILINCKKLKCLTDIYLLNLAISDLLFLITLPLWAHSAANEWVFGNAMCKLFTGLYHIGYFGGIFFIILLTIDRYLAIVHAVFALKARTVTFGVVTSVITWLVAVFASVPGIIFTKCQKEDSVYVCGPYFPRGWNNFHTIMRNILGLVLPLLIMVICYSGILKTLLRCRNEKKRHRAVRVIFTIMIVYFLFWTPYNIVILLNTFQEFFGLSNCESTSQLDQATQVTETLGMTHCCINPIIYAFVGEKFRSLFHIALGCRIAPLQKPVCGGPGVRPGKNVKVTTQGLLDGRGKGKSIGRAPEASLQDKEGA

## C[C@@H]1C[C@H]2[C@@H]3CCC4=CC(=O)C=C[C@]4(C)[C@@]3(F)[C@@H](O)C[C@]2(C)[C@@]1(O)C(=O)CO [DEXAMETHASONE]
Mus musculus [1]
  inhibition (INH): 90%
Mus musculus [2]
  inhibition (INH): 31%
Mus musculus [3]
  inhibition (INH): 88%
Mus musculus [4]
  inhibition (INH): 90%
Mus musculus [5]
  inhibition (INH): 33%
Mus musculus [6]
  inhibition (INH): 75%
Mus musculus [7]
  ED50: 3 µg/kg
Mus musculus [8]
  inhibition (INH): 87%
Mus musculus [9]
  inhibition (INH): 24%
Mus musculus [10]
  inhibition (INH): 84%
Mus musculus [11]
  inhibition (INH): 69%

## CC1(C(=O)N[C@H]2CCCCNC2=O)CCCCC1
Mus musculus [12]
  inhibition (INH): 14%
Mus musculus [13]
  inhibition (INH): 74%
Mus musculus [14]
  inhibition (INH): 88%
Mus musculus [15]
  ED50: 0.33 µg/kg
[16]
  ED50: 90 pM
Mus musculus [17]
  inhibition (INH): 64%
Rattus norvegicus
  Cp: < 2 ng/mL
Mus musculus [18]
  inhibition (INH): 90%
Mus musculus [19]
  inhibition (INH): 11%
Mus musculus [4]
  inhibition (INH): 90%
[20]
  inhibition: 99%
[21]
  inhibition: 38%
Mus musculus [22]
  inhibition (INH): 90%
Mus musculus [23]
  inhibition (INH): 70%
[24]
  inhibition: 98%
Mus musculus [25]
  inhibition (INH): -1%
[26]
  half-life: 11 min
[27]
  Vd: 0.6 L/kg
Mus musculus [7]
  ED50: 0.33 µg/kg
Mus musculus [28]
  inhibition (INH): 71%
Mus musculus [29]
  inhibition (INH): 73%
Mus musculus [30]
  inhibition (INH): 64%
[31]
  inhibition: 100%
[32]
  AUC(0-t): 7.17 ng·h/mL
Mus musculus [33]
  inhibition (INH): 52%
[34]
  inhibition: 100%
[35]
  Cmax: 3 ng/mL
[36]
  bioavailability: 5%
[37]
  AUC(0-t): 48.3 ng·h/mL
[38]
  clearance: 55 mL/min/kg
